Source: ChEMBL document CHEMBL1141508, “Lysinyl macrocyclic hexaoxazoles: synthesis and selective G-quadruplex stabilizing properties” (Bioorg Med Chem Lett, 2008)

Assays:
[1] = test system: Salmonidae; experiment: Binding affinity to salmon testes DNA assessed as transition temperature
How it was run: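 Salmon testes DNA (15 μM base pair) melted with ligand at 15 μM in 10 mM EPPS pH 7.5, KCl added to 50 mM total K+. Absorbance followed at 260 nm in a 1 cm quartz cuvette; heating in 0.5 °C increments, 1.5 min equilibration per setting, readings averaged over 5 s.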

[2] = species on record: Homo sapiens; experiment: Binding affinity to human d(T2AG3)4 DNA assessed as transition temperature
How it was run: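 UV melting of d[T2G3(T2AG3)3A] (5 μM strand) with macrocycle at 20 μM in 10 mM potassium phosphate pH 7.5, KCl added to 150 mM total K+. Absorbance read at 295 nm, 1 cm quartz cuvette; temperature raised in 0.5 °C steps with 1.5 min equilibration, absorbance averaged over 5 s at each step.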

[3] = Cytotoxicity against human RPMI8402 cells; format: functional, cell-based; details: RPMI 8402

| T [1] [°C] | T [2] [°C] | Structure (SMILES) | IC50 [3] [nM] |
| --- | --- | --- | --- |
| 79 | 102 | NCCCC[C@@H]1NC(=O)c2coc(n2)-c2coc(n2)-c2coc(n2)[C@H](CCCCN)NC(=O)c2coc(n2)-c2coc(n2)-c2coc1n2 |  |
| 76.5 | 77 | CC(C)[C@@H]1NC(=O)c2coc(n2)-c2coc(n2)-c2coc(n2)[C@H](C(C)C)NC(=O)c2coc(n2)-c2coc(n2)-c2coc1n2 [HEXAOXAZOLE DIVALINE] | 400 |
| 76.5 | 79 | CC(=O)NCCCC[C@@H]1NC(=O)c2coc(n2)-c2coc(n2)-c2coc(n2)[C@H](C(C)C)NC(=O)c2coc(n2)-c2coc(n2)-c2coc1n2 |  |
| 76.5 | 90 | CC(C)[C@@H]1NC(=O)c2coc(n2)-c2coc(n2)-c2coc(n2)[C@H](CCCCN)NC(=O)c2coc(n2)-c2coc(n2)-c2coc1n2 |  |

| Structure (SMILES) | T [1] [°C] | T [2] [°C] | IC50 [3] [nM] |
| --- | --- | --- | --- |
| CC(C)[C@@H]1NC(=O)c2coc(n2)-c2coc(n2)-c2coc(n2)[C@H](CCCCN(C)C)NC(=O)c2coc(n2)-c2coc(n2)-c2coc1n2 | 76 | 81 |  |
